The source of these data is ChEMBL document CHEMBL2146400, “Antiophidic solanidane steroidal alkaloids from Solanum campaniforme” (J Nat Prod, 2011).

One data set has as its system HL-60. Put plainly: Antiproliferative activity against human HL60 cells. The class given is functional, cell-based.
The subject of another data set is SF-295. Put plainly: Antiproliferative activity against human SF295 cells. The class given is functional, cell-based.
A further data set relates to MDA-MB-435. Nature of the data set: Antiproliferative activity against human MDA-MB-435 cells. The class given is functional, cell-based.
In the next data set the test system is HCT-8. Nature of the data set: Antiproliferative activity against human HCT8 cells. The class given is functional, cell-based.
Data set [1] deals with Bothrops pauloensis. Put plainly: Antiophidic activity against Bothropoides pauloensis venom-induced myotoxicity in Swiss mouse assessed as creatine kinase level at 50 ug preincubated with venom for 30 mins before venom injection measured 2 to 48 hrs post dose. The data set is classed as functional. The gist of the method:
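Injected mixture was 50 μg venom with 50 μg alkaloid in 50 μL 1% DMSO–PBS (pH 7.2), preincubated 30 min at 37 °C; vehicle controls. Retro-orbital blood was taken at 2, 4, 8, 24 and 48 h. Plasma creatine kinase was measured by UV kit, in U/L (1 U = 1 μmol NADH/min at 37 °C). Mean ± SEM.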

Data set [2] deals with T1, Basic phospholipase A2 homolog BnSP-7 (Bothropoides pauloensis) (UniProt Q9IAT9).
T1 sequence (whole entry): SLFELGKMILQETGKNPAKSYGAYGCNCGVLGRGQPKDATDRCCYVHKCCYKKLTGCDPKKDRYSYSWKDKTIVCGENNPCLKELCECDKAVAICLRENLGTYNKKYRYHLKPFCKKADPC
Nature of the data set: Inhibition of Phospholipase A2 Asp49 in Bothropoides pauloensis at 1:1 venom to drug ratio incubated up to 40 mins using 4N3OBA substrate by multiwell plate reader method. Particulars: Bothrops pauloensis. The essentials: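 Whole venom (1 mg/mL), alone or preincubated 1:1 (w:w) with compound, was added to Tris-HCl 0.1 M, Ca2+ 0.01 M, pH 8.0, with 4-nitro-3-octanoyloxybenzoic acid substrate. Mixture was kept at 37 °C up to 40 min, reading A425 every 5 min. V0 came from the absorbance increase after 20 min.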

Data set [3] relates to Bothrops pauloensis. Nature of the data set: Antihemorrhagic activity against Bothropoides pauloensis venom-induced hemorrhage in Swiss mouse assessed as decrease in hemorrhagic area at 50 ug preincubated with venom for 30 mins before venom injection measured 2 hrs post dose. The class given is functional. The essentials: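 Mice received 50 μL of 1% DMSO–PBS (pH 7.2) holding 50 μg B. pauloensis venom plus 50 μg alkaloid, preincubated 30 min at 37 °C. Vehicle-only negative controls. Five animals were killed at 2 h, and the inner dorsal skin was photographed. Hemorrhagic area was measured in mm2. Mean ± SEM, ANOVA with Dunnett's test.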

For data set [4], the system named is Bothrops pauloensis. Nature of the data set: Antihemorrhagic activity against Bothropoides pauloensis venom-induced hemorrhage in Swiss mouse assessed as reduction in intensity of hemorrhage area at 50 ug preincubated with venom for 30 mins before venom injection measured 2 hrs post dose. The class given is functional. The essentials:
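Venom (50 μg) was premixed with 50 μg alkaloid in 50 μL 1% DMSO–PBS, pH 7.2, and held 30 min at 37 °C before injection. At 2 h, five mice were killed and the inner dorsal skin was imaged. Intensity I = A × (N − H): A is area in mm2, N and H are mean colour intensity of normal and hemorrhagic skin. ANOVA/Dunnett.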

Data set [5] can be described thus: Fntinecrotizing activity against Bothropoides pauloensis venom-induced hemorrhage in Swiss mouse assessed as reduction in skin necrotic regions at 50 ug preincubated with venom for 30 mins before venom injection measured 2 hrs post dose. The data set is classed as ADME, tissue-based, Skin of body. Particulars: bothrops pauloensis, in vivo.

Calls of active or inactive are those of the source. No cut-off for these calls is given here.

Take `C[C@H]1C[C@H]2O[C@]23[C@@H](C)[C@H]2[C@H](C[C@H]4[C@@H]5CCC6=CC(=O)C=C[C@]6(C)C5=CC[C@]24C)N3C1`: the outcome in the data set on HL-60, in the data set on SF-295, with MDA-MB-435 and with HCT-8 was inactive. Moreover, the result in the data set on Bothrops pauloensis [1], in the data set on Bothrops pauloensis [3] and in the data set on Bothrops pauloensis [4] was Active. The inhibition result in data set [2] is “inactive”. In addition, in data set [5], the result was Active.

In the case of `C[C@H]1C[C@H]2O[C@]23[C@@H](C)[C@H]2[C@H](C[C@H]4[C@@H]5CCC6=CC(=O)C=C[C@]6(C)[C@H]5CC[C@]24C)N3C1` (relative stereo), the outcome with HL-60, with SF-295, in the data set with MDA-MB-435 and with HCT-8 was inactive. The result in the data set on Bothrops pauloensis [1], with Bothrops pauloensis [3] and in the data set on Bothrops pauloensis [4] was Active. In addition, the inhibition result in data set [2] is “inactive”. In addition, the outcome in [5] was Active.

Take `Cc1ccc(O)cc1CC[C@@H]1[C@@H](O)CC[C@]2(C)[C@@H]3[C@H](C[C@@H]12)N1C[C@@H](C)C[C@H]2O[C@]21[C@H]3C` (relative stereo): the result in the data set with HL-60, with SF-295, in the data set on MDA-MB-435 and in the data set with HCT-8 was inactive. For the same compound, the result in the data set with Bothrops pauloensis [1] was Active. Further, the inhibition entry in data set [2] is “inactive”.
